Laboratory results reported in ChEMBL document CHEMBL3272019, “Synthesis and some properties and antitumor effects of the actinomycin lactam analog, (di(1-L-alpha, beta-diaminopropionic))actinomycin D1” (1976).
≈ marks a conversion by molar mass, not a printed value. Calls of active or inactive are those of the source. The calls are words filed in the database; no cut-off is given here. Starred links: 1 amine or outer side, 2 acyl side, 3 side chain; linkers in the order of their positions; H or OH if unused. Positions of bridges follow the written chain, without caps; N, C: chain ends. Non-standard residues stand in square brackets, D forms with d. Residues, ends and D or L forms follow the SMILES beside them. Chains are numbered I, II in the order given. Actinocin(1to9) = Cc1c2oc3c(C)ccc(C(=O)[*:2])c3nc-2c(C(=O)[*:1])c(N)c1=O; NMeV = CN[C@H](C(=O)O)C(C)C; Sar = CNCC(=O)O

Assays:
Homo sapiens [1] = organism: Homo sapiens; assay: Binding affinity to poly[d(DAP-A-T)] (unknown origin) at 14.3 uM by visible and near-UV CD spectrophotometry
Outline: (§1)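 Visible and near-UV CD spectra of actinomycin D recorded free and with polynucleotide, in 0.01 M sodium phosphate pH 7.0 at about 23°, in 1-cm tandem cylindrical quartz cells. DNA levels were given as nucleotide phosphorus: PM2 0.54 mM, calf thymus 0.50 mM, poly[d(DAP-A-T)] 0.12 mM and poly[d(DAP-T)] 0.27 mM. Drug concentration was set from the 440 nm extinction coefficient (24450 M⁻¹ cm⁻¹).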

Homo sapiens [2] = organism: Homo sapiens; assay: Binding affinity to poly[d(DAP-T)] (unknown origin) at 14.3 uM by visible and near-UV CD spectrophotometry; outline: as §1
Calf thymus DNA = assay: Binding affinity to calf thymus DNA at 34.5 uM by visible and near-UV CD spectrophotometry; format: nucleic-acid assay; details: Bos taurus; outline: as §1
[3] = tested on: Pseudoalteromonas phage PM2; assay: Binding affinity to bacteriophage PM2 DNA at 31 uM by visible and near-UV CD spectrophotometry; outline: as §1
Bacillus subtilis = assay: Antibacterial activity against Bacillus subtilis Marburg assessed as growth inhibition; format: functional
Staphylococcus aureus = assay: Antibacterial activity against Penicillin-resistant Staphylococcus aureus assessed as growth inhibition; format: functional
Sarcina = assay: Antibacterial activity against Sarcina subflava assessed as growth inhibition; format: functional
L1210 [4] = assay: Antitumor activity against mouse L1210 cells allografted in BDF1 mouse assessed as mean survival time at 0.05 mg/kg/injection, ip administered daily for 9 days (reference value: 9.6 days); format: functional; details: route intraperitoneal
L1210 [5] = assay: Antitumor activity against mouse L1210 cells allografted in BDF1 mouse assessed as mean survival time at 0.3 mg/kg/injection, ip administered intermittently on days 1, 5 and 9 (reference value: 9.6 days); format: functional; details: route intraperitoneal
L1210 [6] = assay: Antitumor activity against mouse L1210 cells allografted in BDF1 mouse assessed as mean survival time at 0.4 mg/kg/injection, ip administered as single dose (reference value: 9.6 days); format: functional; details: route intraperitoneal
L1210 [7] = assay: Antitumor activity against mouse L1210 cells allografted in BDF1 mouse assessed as increase in life span at 0.05 mg/kg/injection, ip administered daily for 9 days; format: functional; details: 216 h, route intraperitoneal
L1210 [8] = assay: Antitumor activity against mouse L1210 cells allografted in BDF1 mouse assessed as increase in lifespan at 0.3 mg/kg/injection, ip administered intermittently on days 1, 5 and 9; format: functional; details: route intraperitoneal
L1210 [9] = assay: Antitumor activity against mouse L1210 cells allografted in BDF1 mouse assessed as increase in life span at 0.4 mg/kg/injection, ip administered as single dose; format: functional; details: route intraperitoneal
P388 [10] = assay: Antitumor activity against mouse P388 cells allografted in BDF1 mouse assessed as mean survival time at 0.05 mg/kg/injection, ip administered daily for 9 days (reference value: 10.5 days); format: functional; details: route intraperitoneal
Outline: (§2)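 P388 leukaemia: 10⁶ cells implanted ip on day 0 into groups of eight male BDF mice. Dosing was ip daily on days 1–9, on days 1, 5 and 9, or as a single day-1 dose, over four- to fivefold dose ranges. Median survival time (range of deaths) and percent increase in life-span were recorded, with survivors/total counted at day 60.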

P388 [11] = assay: Antitumor activity against mouse P388 cells allografted in BDF1 mouse assessed as mean survival time at 0.3 mg/kg/injection, ip administered intermittently on days 1, 5 and 9 (reference value: 10.5 days); format: functional; details: route intraperitoneal; outline: as §2
P388 [12] = assay: Antitumor activity against mouse P388 cells allografted in BDF1 mouse assessed as mean survival time at 0.4 mg/kg/injection, ip administered as single dose (reference value: 10.5 days); format: functional; details: route intraperitoneal; outline: as §2
P388 [13] = assay: Antitumor activity against mouse P388 cells allografted in BDF1 mouse assessed as increase in life span at 0.05 mg/kg/injection, ip administered daily for 9 days measured on day 60; format: functional; details: route intraperitoneal; outline: as §2
P388 [14] = assay: Antitumor activity against mouse P388 cells allografted in BDF1 mouse assessed as increase in life span at 0.3 mg/kg/injection, ip administered intermittently on days 1, 5 and 9 measured on day 60; format: functional; details: 1440 h, route intraperitoneal; outline: as §2
P388 [15] = assay: Antitumor activity against mouse P388 cells allografted in BDF1 mouse assessed as increase in life span at 0.4 mg/kg/injection, ip administered as single dose measured on day 60; format: functional; details: 1440 h, route intraperitoneal; outline: as §2
B16 [16] = assay: Antitumor activity against mouse B16 cells allografted in BDF1 mouse assessed as mean survival time at 0.025 mg/kg/injection, ip administered daily for 9 days (reference value: 28 days); format: functional; details: route intraperitoneal
Outline: (§3)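 B16 melanoma in mice, standard screening method. Schedules were daily on days 1–9, on days 1, 5 and 9, or a single day-1 injection, each over a four- to fivefold dose range. Survival time (range of individual deaths) was recorded, percent increase in life-span computed against untreated controls, and survivors tallied.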

B16 [17] = assay: Antitumor activity against mouse B16 cells allografted in BDF1 mouse assessed as mean survival time at 0.3 mg/kg/injection, ip administered intermittently on days 1, 5 and 9 (reference value: 28 days); format: functional; details: route intraperitoneal; outline: as §3
B16 [18] = assay: Antitumor activity against mouse B16 cells allografted in BDF1 mouse assessed as mean survival time at 0.4 mg/kg/injection, ip administered as single dose (reference value: 28 days); format: functional; details: route intraperitoneal; outline: as §3
B16 [19] = assay: Antitumor activity against mouse B16 cells allografted in BDF1 mouse assessed as increase in life span at 0.025 mg/kg/injection, ip administered daily for 9 days measured on day 60; format: functional; details: route intraperitoneal; outline: as §3
B16 [20] = assay: Antitumor activity against mouse B16 cells allografted in BDF1 mouse assessed as increase in life span at 0.3 mg/kg/injection, ip administered intermittently on days 1, 5 and 9 measured on day 60; format: functional; details: 1440 h, route intraperitoneal; outline: as §3
B16 [21] = assay: Antitumor activity against mouse B16 cells allografted in BDF1 mouse assessed as increase in life span at 0.4 mg/kg/injection, ip administered as single dose measured on day 60; format: functional; details: 1440 h, route intraperitoneal; outline: as §3

Compound: Cc1c2oc3c(C)ccc(C(=O)N[C@@H]4C(=O)N[C@H](C(C)C)C(=O)N5CCC[C@H]5C(=O)N(C)CC(=O)N(C)[C@@H](C(C)C)C(=O)O[C@@H]4C)c3nc-2c(C(=O)N[C@@H]2C(=O)N[C@H](C(C)C)C(=O)N3CCC[C@H]3C(=O)N(C)CC(=O)N(C)[C@@H](C(C)C)C(=O)O[C@@H]2C)c(N)c1=O [DACTINOMYCIN] (I: T[dV]P[Sar][NMeV] / II: T[dV]P[Sar][NMeV]; ester I:1-I:C, II:1-II:C; linker I:N-II:N via Actinocin(1to9))
- Activity (Homo sapiens [1]): Active
- Activity (Homo sapiens [2]): Active
- Activity (Calf thymus DNA): Active
- Activity [3]: Active
- MIC (Bacillus subtilis): 0.09 mg/L (≈ 0.0717 µM)
- IC50 (Bacillus subtilis; read-out: ID50 (the source's name)): 0.05 mg/L (≈ 0.0398 µM)
- MIC (Staphylococcus aureus): 0.05 mg/L (≈ 0.0398 µM)
- MIC (Sarcina): 0.045 mg/L (≈ 0.0358 µM)
- MST (L1210 [4]): 13.6 days
- MST (L1210 [5]): 14 days
- MST (L1210 [6]): 12.6 days
- ILS at 0.05 mg/kg (L1210 [7]): 42%
- ILS at 0.3 mg/kg (L1210 [8]): 45%
- ILS at 0.4 mg/kg (L1210 [9]): 31%
- MST (P388 [10]): 28.5 days
- MST (P388 [11]): 38 days
- MST (P388 [12]): 22 days
- ILS at 0.05 mg/kg (P388 [13]): 171%
- ILS at 0.3 mg/kg (P388 [14]): 262%
- ILS at 0.4 mg/kg (P388 [15]): 110%
- MST (B16 [16]): 45 days
- MST (B16 [17]): 41.5 days
- MST (B16 [18]): 38.5 days
- ILS at 0.025 mg/kg (B16 [19]): 61%
- ILS at 0.3 mg/kg (B16 [20]): 48%
- ILS at 0.4 mg/kg (B16 [21]): 38%
